# In ChEMBL document CHEMBL1667815, “Pharmacophore models based studies on the affinity and selectivity toward 5-HT1A with reference to α1-adrenergic receptors among arylpiperazine derivatives of phenytoin” (Bioorg Med Chem, 2011):
# Tests used:
# [1] = molecular target: T1, Adrenergic receptor alpha-1 (Rattus norvegicus, UniProt P15823+P23944+P43140); assay: Displacement of [3H]-prazosin from alpha1-adrenergic receptor in rat cerebral cortex membranes after 30 mins by scintillation counting; format: cell membranes, Membrane
# T1 sequence (P15823 whole entry): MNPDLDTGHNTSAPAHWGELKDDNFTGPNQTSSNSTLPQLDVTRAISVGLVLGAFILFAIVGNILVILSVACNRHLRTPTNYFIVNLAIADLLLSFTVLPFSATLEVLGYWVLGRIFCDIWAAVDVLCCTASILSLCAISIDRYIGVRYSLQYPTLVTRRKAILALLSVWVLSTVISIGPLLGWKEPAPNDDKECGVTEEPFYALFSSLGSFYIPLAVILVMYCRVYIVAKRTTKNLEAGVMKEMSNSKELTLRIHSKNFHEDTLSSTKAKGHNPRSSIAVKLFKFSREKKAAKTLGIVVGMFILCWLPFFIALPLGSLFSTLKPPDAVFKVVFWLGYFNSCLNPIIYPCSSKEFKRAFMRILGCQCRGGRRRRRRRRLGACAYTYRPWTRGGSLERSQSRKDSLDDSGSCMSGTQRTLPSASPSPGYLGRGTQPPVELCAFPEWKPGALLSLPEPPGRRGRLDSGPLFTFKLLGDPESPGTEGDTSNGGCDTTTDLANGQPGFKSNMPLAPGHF
# T1 sequence (P23944 whole entry): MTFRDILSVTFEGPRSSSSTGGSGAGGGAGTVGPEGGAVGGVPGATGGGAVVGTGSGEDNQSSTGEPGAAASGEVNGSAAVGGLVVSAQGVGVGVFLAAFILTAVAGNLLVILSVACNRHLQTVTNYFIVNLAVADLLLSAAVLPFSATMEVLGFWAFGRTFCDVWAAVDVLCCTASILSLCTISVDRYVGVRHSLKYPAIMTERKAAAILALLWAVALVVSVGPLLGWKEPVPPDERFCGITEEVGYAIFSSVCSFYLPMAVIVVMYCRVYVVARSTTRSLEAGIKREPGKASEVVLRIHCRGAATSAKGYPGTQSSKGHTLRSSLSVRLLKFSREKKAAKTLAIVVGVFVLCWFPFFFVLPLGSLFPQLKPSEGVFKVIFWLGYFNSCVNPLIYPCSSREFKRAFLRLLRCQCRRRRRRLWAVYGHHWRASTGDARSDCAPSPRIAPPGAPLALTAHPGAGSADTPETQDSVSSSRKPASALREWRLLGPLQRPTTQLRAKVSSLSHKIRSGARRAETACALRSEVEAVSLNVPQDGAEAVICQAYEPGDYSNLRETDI
# T1 sequence (P43140 whole entry): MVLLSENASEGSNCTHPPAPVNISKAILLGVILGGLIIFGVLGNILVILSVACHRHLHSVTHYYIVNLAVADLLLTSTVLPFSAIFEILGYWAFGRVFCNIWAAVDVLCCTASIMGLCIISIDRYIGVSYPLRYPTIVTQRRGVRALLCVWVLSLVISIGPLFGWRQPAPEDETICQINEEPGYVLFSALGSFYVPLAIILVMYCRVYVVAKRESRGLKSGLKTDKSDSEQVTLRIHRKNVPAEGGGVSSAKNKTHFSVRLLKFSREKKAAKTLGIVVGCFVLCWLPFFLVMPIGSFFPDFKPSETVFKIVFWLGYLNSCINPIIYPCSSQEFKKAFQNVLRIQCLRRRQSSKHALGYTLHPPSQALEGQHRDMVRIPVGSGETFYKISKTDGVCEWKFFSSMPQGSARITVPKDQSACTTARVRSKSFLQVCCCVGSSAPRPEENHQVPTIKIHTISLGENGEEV
# Rattus norvegicus = organism: Rattus norvegicus; assay: Selectivity ratio of Ki for alpha1-adrenergic receptor in rat cerebral cortex membranes to Ki for 5-HT1A receptor in rat hippocampal membranes; format: cell membranes; conditions: Membrane
# [2] = molecular target: T2, 5-hydroxytryptamine receptor 1A (Rattus norvegicus) (UniProt P19327); assay: Displacement of [3H]-8-OH-DPAT from 5-HT1A receptor in rat hippocampal membranes by liquid scintillation counting; format: cell membranes; conditions: Hippocampus, Membrane
# T2 sequence (whole entry): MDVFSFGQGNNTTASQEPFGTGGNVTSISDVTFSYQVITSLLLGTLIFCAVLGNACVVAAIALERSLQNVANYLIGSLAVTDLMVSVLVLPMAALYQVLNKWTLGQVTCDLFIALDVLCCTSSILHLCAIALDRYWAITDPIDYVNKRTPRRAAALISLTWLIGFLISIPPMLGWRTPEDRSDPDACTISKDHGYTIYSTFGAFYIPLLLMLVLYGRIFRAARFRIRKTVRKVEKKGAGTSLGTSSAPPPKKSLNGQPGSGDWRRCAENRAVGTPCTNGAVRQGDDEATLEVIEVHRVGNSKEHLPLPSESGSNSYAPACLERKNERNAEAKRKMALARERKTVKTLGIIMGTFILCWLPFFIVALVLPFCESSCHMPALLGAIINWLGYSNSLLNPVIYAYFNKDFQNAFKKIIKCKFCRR
# How it was run: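 Native 5-HT1A sites in rat hippocampal membranes, labelled with [3H]-8-OH-DPAT (170.2 Ci/mmol). Each compound was tested at two concentrations (0.1 and 1), each in triplicate. Bound radioactivity was counted by liquid scintillation. Ks values were estimated from three independent binding experiments and reproduced within 20%.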
# [3] = molecular target: Adrenergic receptor alpha-1 (Rattus norvegicus) (UniProt P15823+P23944+P43140); conditions: Wistar, Thoracic aorta
Ki [1],Ratio (Rattus norvegicus),Ks [2],pKb [3],Compound
4.8 µM,8.35,575 nM,,COc1ccccc1N1CCN(CC(O)CN2C(=O)N(CC(=O)O)C(=O)C2(c2ccccc2)c2ccccc2)CC1.Cl (racemic)
,,610 nM,,CCN1C(=O)N(CC(O)CN2CCN(c3ccccc3)CC2)C(c2ccccc2)(c2ccccc2)C1=O (racemic)
,4.52,30 nM,,CCOC(=O)C(C)N1C(=O)N(CC(O)CN2CCN(c3ccccc3OC)CC2)C(c2ccccc2)(c2ccccc2)C1=O (racemic)
,,88 nM,,CCOC(=O)CN1C(=O)N(CC(O)CN2CCN(c3ccccc3OC)CC2)C(c2ccccc2)(c2ccccc2)C1=O (racemic)
,,38 nM,,CCOc1ccccc1N1CCN(CC(CN2C(=O)N(C)C(=O)C2(c2ccccc2)c2ccccc2)OC(C)=O)CC1 (racemic)
,,28 nM,,CCOc1ccccc1N1CCN(CC(O)CN2C(=O)N(C(C)C(=O)OC)C(=O)C2(c2ccccc2)c2ccccc2)CC1 (racemic)
,17.4,7 nM,,CCOc1ccccc1N1CCN(CC(O)CN2C(=O)N(C)C(=O)C2(c2ccccc2)c2ccccc2)CC1 (racemic)
,,37 nM,,CCOc1ccccc1N1CCN(CC(O)CN2C(=O)N(CC(=O)OC)C(=O)C2(c2ccccc2)c2ccccc2)CC1 (racemic)
,,83 nM,7.44,CCOc1ccccc1N1CCN(CC(O)CN2C(=O)NC(=O)C2(c2ccccc2)c2ccccc2)CC1 (racemic)
,1,104 nM,,COC(=O)C(C)N1C(=O)N(CC(O)CN2CCN(c3ccccc3OC)CC2)C(c2ccccc2)(c2ccccc2)C1=O (racemic)
,2.29,86 nM,,COC(=O)CN1C(=O)N(CC(O)CN2CCN(c3ccccc3OC)CC2)C(c2ccccc2)(c2ccccc2)C1=O (racemic)
,,22 nM,,COc1ccccc1N1CCN(CC(O)CN2C(=O)N(C)C(=O)C2(c2ccccc2)c2ccccc2)CC1 (racemic)
,,95 nM,,COc1ccccc1N1CCN(CC(O)CN2C(=O)NC(=O)C2(c2ccccc2)c2ccccc2)CC1 (racemic)
,,573 nM,,O=C1NC(=O)C(c2ccccc2)(c2ccccc2)N1CC(O)CN1CCN(c2ccccc2)CC1 (racemic)
